Measured values pooled from the literature.
Target: Glycogen synthase kinase-3 beta (GSK3B, Homo sapiens, UniProt P49841)

For `CC(C)(C)c1cc(C=C(C#N)C#N)cc(Br)c1O`, the remaining activity was 107% (enzyme activity, inhibitor; 0.5 µM).
`Cn1cncc1[C@](O)(COc1ccc(C#N)cc1-c1ccc(OC(F)(F)F)cc1)c1ccc(C#N)cc1` gave a remaining binding of 93% (cell-free assay, competition with immobilised ligand; 1 µM).
`O=[N+]([O-])c1ccc([As](=O)(O)O)cc1` gave an inhibition of 5.2% (enzyme activity, inhibitor, ADP detection; 100 µM).
For `C#Cc1n[nH]c2c(-c3cn([C@@H](C)c4ccccn4)c(=O)[nH]c3=O)cc(F)cc12`, the inhibition was -0.1% (enzyme activity, inhibitor; 0.1 µM).
`Nc1ncc(-c2nc(N3CCOCC3)nc(N3CCOCC3)n2)c(C(F)F)n1` has a remaining binding of 74% (binding, competition with immobilised ligand; 10 µM).
`C#Cc1n[nH]c2c(-c3cn([C@@H](C)c4ccccc4)c(=O)[nH]c3=O)cc(F)cc12` has an inhibition of -3.5% (enzyme activity, inhibitor; 0.1 µM).
The inhibition of `Cn1cc(-c2cc(F)cc(N3CCn4c(cc5c4CCCC5)C3=O)c2CO)cc(Nc2ccc(N3CCN(C4COC4)CC3)cn2)c1=O` is reported as 5% (enzyme activity, inhibitor; 0.1 µM).
`COc1cc2c(cc1-c1cc3cc4ccoc4cc3oc1=O)OCO2` has an inhibition of 26.4% (enzyme activity, inhibitor, ADP detection; 100 µM).
`O=c1[nH]c2ccccc2n1C1CCN(Cc2ccc(-c3[nH]c4cc5ncnc5cc4nc3-c3ccccc3)cc2)CC1` gave a remaining activity of 113% (enzyme activity; 0.5 µM).
For `COc1ncccc1-c1cnn2ccc(N3CCN(C(=O)OC(C)C)CC3)nc12`, the remaining binding was 62% (binding, competition with immobilised ligand; 1 µM).
With `Cn1cc(-c2cccc(N3CCc4c(sc5c4CC(C)(C)C5)C3=O)c2CO)cc(Nc2ccncn2)c1=O` the inhibition was -5% (enzyme activity, inhibitor; 1 µM).
The inhibition of `COc1c2c(cc3c1OCO3)CC[N+](C)=C2` is reported as 24.8% (enzyme activity, inhibitor, ADP detection; 100 µM).
The remaining binding of `Cc1nn(C)cc1-c1nc2c(N3CCN(Cc4ccc(Cl)cc4)CC3)c(Cl)cnc2[nH]1` is reported as 68% (binding, competition with immobilised ligand; 1 µM).
